Experimental data from ChEMBL document CHEMBL4706593, “Induced protein degradation of histone deacetylases 3 (HDAC3) by proteolysis targeting chimera (PROTAC)” (Eur J Med Chem, 2020).
Active and inactive are the calls of the source. The calls are words filed in the database; no cut-off is given here.

How the values were obtained:
[1] = target: T1, Protein cereblon/Histone deacetylase 3 (Mus musculus) (UniProt O88895+Q8C7D2); test: Protac activity at CRBN/HDAC3 in mouse RAW264.7 cells assessed as induction of HDAC3 degradation at 10 uM by Western blot analysis; assay type: cell-based
Method in brief: (§1)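 RAW264.7 macrophages treated at 10 µM. Cells lysed in ice-cold HEPES/MgCl2/EDTA/0.5% Triton X-100 with protease inhibitors, protein by BCA, 4–12% Bis-Tris SDS-PAGE, PVDF transfer. Probed with HDAC1, HDAC2 or HDAC3 antibodies (1:2000) and β-actin, then HRP secondary and chemiluminescence. Bands quantified by densitometry as fold of untreated control, mean ± SD of 2 independent experiments.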

[2] = Cytotoxicity against mouse RAW264.7 cells assessed as cell survival up to 10 uM measured after 24 hrs by MTS assay relative to control; assay type: cell-based; conditions: read-out: Survival
Method in brief: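 RAW264.7 macrophages (ATCC, passage 5–16) grown in DMEM GlutaMAX with 10% heated FBS at 37 °C, 5% CO2. Cells seeded at 25,000 cells/cm2 and treated the next day in fresh medium with compound up to 10 μM for 24 h at 37 °C. CellTiter 96 AQueous One (MTS) reagent added for 2 h at 37 °C in the dark, absorbance read at 490 nm, expressed as % of control.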

Histone deacetylase 2 = Histone deacetylase 2 (Homo sapiens, UniProt Q92769); test: Inhibition of recombinant human full-length C-terminal FLAG-tagged HDAC2 expressed in baculovirus infected Sf9 insect cells using Boc-Lys(epsilon-Ac)-AMC as substrate measured after 90 mins by fluorescence assay
Histone deacetylase 2, sequence (Q92769 whole entry, the tested form may be a part): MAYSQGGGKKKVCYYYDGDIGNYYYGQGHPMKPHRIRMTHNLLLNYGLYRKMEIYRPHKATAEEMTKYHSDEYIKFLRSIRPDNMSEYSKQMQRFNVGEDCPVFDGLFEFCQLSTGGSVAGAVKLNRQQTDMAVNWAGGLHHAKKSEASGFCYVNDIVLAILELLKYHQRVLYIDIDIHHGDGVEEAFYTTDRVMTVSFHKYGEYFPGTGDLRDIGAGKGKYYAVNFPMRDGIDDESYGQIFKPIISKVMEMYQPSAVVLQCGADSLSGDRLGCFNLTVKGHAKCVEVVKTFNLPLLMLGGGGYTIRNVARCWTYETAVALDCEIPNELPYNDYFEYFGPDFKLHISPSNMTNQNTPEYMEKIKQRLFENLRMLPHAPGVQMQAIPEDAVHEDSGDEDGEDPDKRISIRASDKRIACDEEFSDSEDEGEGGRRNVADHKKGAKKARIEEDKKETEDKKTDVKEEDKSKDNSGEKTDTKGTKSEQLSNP

Histone deacetylase 1 = Histone deacetylase 1 (Homo sapiens, UniProt Q13547); test: Inhibition of recombinant human C-terminal His/FLAG-tagged HDAC1 (1 to 482 residues) expressed in Sf9 insect cells using Boc-Lys(epsilon-Ac)-AMC as substrate measured after 90 mins by fluorescence assay
Histone deacetylase 1, sequence (Q13547 whole entry, the tested form may be a part): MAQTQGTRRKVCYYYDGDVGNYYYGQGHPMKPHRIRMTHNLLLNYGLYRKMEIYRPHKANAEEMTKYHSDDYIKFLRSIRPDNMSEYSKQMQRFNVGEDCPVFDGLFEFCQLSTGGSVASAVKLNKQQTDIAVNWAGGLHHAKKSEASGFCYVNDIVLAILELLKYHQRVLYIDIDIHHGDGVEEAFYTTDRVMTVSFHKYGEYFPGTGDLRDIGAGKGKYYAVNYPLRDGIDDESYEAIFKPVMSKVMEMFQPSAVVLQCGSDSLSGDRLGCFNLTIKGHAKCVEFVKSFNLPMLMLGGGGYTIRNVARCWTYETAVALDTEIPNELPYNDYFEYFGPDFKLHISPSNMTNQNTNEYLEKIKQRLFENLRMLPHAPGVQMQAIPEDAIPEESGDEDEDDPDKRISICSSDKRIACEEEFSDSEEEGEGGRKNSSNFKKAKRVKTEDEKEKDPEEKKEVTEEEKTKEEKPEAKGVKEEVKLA

[3] = target: T2, Protein cereblon/Histone deacetylase 1 (Mus musculus) (UniProt O09106+Q8C7D2); test: Protac activity at CRBN/HDAC1 in mouse RAW264.7 cells assessed as induction of HDAC1 degradation at 10 uM by Western blot analysis; assay type: cell-based; method in brief: as §1
T2 sequence (O09106 whole entry, looked up, one chain of several, the tested form may be a part): as the sequence (Q13547 whole entry, the tested form may be a part) above, with R8K, D399E, E424D counted along it

[4] = target: Histone deacetylase 3/Nuclear receptor corepressor 2 (HDAC3/NCoR2) (Homo sapiens, UniProt O15379); test: Inhibition of human recombinant C-terminal His-tagged HDAC3 (1 to 428 residues)/N-terminal GST-tagged NCOR2 (395 to 489 residues) expressed in baculovirus infected Sf9 insect cells using Boc-Lys(epsilon-Ac)-AMC as substrate measured after 90 mins by fluorescence assay
Histone deacetylase 3/Nuclear receptor corepressor 2 (HDAC3/NCoR2), sequence (O15379 whole entry, the tested form may be a part): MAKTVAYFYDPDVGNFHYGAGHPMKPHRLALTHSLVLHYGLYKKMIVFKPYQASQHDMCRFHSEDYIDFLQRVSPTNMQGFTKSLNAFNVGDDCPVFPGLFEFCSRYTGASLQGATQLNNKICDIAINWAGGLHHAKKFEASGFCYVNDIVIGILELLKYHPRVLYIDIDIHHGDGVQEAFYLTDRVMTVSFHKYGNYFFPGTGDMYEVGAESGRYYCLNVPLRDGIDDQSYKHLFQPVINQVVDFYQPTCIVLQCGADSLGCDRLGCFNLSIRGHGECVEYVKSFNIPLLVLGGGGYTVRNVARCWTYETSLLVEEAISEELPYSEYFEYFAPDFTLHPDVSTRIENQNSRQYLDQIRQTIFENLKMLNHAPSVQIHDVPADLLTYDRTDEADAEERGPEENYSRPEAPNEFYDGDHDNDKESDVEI
Histone deacetylase 3/Nuclear receptor corepressor 2 (HDAC3/NCoR2), sequence (Q9Y618 whole entry, further chain, the tested form may be a part): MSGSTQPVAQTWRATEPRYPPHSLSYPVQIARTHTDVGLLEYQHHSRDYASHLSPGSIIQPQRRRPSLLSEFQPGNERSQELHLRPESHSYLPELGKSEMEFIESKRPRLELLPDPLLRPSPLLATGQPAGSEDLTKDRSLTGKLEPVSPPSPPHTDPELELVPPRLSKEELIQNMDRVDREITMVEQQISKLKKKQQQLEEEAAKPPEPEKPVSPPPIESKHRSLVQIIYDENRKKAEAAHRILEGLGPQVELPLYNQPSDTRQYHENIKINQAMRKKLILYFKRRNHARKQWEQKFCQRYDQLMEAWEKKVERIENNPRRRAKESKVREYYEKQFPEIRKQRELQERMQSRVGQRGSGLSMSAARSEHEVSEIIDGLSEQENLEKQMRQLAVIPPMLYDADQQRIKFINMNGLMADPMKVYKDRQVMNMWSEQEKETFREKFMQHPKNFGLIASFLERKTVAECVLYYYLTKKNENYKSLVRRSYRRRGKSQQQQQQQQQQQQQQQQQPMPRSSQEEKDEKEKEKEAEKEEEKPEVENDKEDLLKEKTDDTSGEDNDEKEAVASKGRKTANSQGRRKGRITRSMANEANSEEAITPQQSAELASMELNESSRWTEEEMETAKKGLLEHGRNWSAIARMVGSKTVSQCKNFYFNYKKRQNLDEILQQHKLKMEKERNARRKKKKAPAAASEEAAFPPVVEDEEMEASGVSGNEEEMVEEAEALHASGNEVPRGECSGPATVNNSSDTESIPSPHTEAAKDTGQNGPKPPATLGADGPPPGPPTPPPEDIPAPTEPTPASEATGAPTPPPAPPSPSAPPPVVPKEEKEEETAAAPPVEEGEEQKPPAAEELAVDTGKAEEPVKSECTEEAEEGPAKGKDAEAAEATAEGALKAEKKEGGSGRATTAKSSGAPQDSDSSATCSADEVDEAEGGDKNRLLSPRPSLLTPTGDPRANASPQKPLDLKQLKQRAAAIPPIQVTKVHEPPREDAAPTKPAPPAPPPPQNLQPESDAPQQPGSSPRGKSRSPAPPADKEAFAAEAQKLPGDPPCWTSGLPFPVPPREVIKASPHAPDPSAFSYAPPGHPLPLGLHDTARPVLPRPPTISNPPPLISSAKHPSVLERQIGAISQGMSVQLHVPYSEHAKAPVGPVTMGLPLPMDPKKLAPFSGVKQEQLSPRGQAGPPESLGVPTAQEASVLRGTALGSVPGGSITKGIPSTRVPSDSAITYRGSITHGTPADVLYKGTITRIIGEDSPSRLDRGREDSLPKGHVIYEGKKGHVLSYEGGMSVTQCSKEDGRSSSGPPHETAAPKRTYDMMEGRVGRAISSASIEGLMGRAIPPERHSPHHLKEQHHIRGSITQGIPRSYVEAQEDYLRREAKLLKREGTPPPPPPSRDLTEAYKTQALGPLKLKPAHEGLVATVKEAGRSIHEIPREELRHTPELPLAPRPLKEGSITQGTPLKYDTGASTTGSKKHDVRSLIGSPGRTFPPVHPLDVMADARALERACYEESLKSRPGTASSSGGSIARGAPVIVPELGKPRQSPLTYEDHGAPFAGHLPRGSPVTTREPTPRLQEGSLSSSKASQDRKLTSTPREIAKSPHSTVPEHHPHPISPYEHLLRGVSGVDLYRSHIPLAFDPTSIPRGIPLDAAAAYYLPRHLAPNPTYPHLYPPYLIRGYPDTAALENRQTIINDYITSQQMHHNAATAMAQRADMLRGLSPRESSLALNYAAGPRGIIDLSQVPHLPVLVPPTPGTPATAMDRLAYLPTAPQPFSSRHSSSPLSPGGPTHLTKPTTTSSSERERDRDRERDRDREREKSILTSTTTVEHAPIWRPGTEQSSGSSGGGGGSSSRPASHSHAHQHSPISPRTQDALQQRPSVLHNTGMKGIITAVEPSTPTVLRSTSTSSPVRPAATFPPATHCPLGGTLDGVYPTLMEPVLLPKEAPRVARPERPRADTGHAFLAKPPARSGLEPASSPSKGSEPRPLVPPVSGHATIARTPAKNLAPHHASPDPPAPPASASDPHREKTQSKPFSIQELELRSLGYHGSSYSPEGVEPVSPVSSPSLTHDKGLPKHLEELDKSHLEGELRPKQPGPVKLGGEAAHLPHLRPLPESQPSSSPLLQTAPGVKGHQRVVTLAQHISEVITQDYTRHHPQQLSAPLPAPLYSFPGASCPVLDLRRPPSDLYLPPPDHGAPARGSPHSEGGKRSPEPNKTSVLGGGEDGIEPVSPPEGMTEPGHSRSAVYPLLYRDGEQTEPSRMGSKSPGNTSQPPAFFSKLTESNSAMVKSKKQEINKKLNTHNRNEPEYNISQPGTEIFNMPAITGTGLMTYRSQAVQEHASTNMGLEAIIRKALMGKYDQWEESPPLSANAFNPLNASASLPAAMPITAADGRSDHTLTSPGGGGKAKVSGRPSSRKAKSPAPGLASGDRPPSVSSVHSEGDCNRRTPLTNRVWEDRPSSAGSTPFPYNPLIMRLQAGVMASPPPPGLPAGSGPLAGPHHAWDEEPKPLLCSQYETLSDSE
Method in brief: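 Incubated with inhibitor dilutions (in 10% DMSO/buffer) and Boc-Lys(ε-Ac)-AMC, 90 min at 37 °C. Stopped with trypsin plus 200 µM vorinostat, 30 min at 37 °C.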

[5] = Down regulation of NFkappaB p65 expression in LPS/IFNgamma-induced mouse RAW264.7 cells at 10 uM incubated for 20 hrs followed by LPS/IFNgamma stimulation and measured after 4 hrs by Western blot analysis; conditions: raw264.7, 24 h
Method in brief: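 RAW264.7 cells treated and NF-κB p65 protein measured by western blot with p65 antibody (1:2500), β-actin loading control, HRP secondary and chemiluminescent detection.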

RAW264.7 = test: Effect on LPS/IFNgamma-induced IL-10 mRNA expression in mouse RAW264.7 cells at 1 uM incubated for 20 hrs followed by LPS/IFNgamma stimulation and measured after 4 hrs by RT-qPCR analysis; assay type: functional, cell-based; conditions: time 24.0 hrs
Method in brief: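 RAW264.7 macrophages treated for 24h, with LPS/IFNγ stimulation during the final 4h. Vehicle cells received a proportional DMSO dilution. Total RNA isolated from DPBS-washed cells and IL-10 transcription measured by RT-qPCR. Mean ± SD of 2–3 independent experiments.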

[6] = target: T3, Protein cereblon/Histone deacetylase 2 (Mus musculus) (UniProt P70288+Q8C7D2); test: Protac activity at CRBN/HDAC2 in mouse RAW264.7 cells assessed as induction of HDAC2 degradation at 0.01 to 10 uM measured after 24 hrs by Western blot analysis; assay type: cell-based; conditions: dose 0.01-10 µM
T3 sequence (P70288 whole entry, looked up, one chain of several): as the sequence (Q92769 whole entry, the tested form may be a part) above, with V289A, T477P, T480A counted along it
Method in brief: (§2)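 RAW264.7 cells treated across 0.001–30 µM. Lysates blotted as standard, but membranes blocked in Odyssey buffer and probed with IRDye 680RD anti-mouse and 800CW anti-rabbit secondaries (1:10000). Bands imaged on a fluorescence scanner and quantified to derive DC50 (50% degradation concentration), expressed as percentage of untreated control, mean ± SD of 2–3 independent experiments.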

[7] = target: T2, Protein cereblon/Histone deacetylase 1 (Mus musculus); test: Protac activity at CRBN/HDAC1 in mouse RAW264.7 cells assessed as induction of HDAC1 degradation at 0.01 to 10 uM measured after 24 hrs by Western blot analysis; assay type: cell-based; conditions: dose 0.01-10 µM
[8] = target: T1, Protein cereblon/Histone deacetylase 3 (Mus musculus); test: Protac activity at CRBN/HDAC3 in mouse RAW264.7 cells assessed as induction of HDAC3 degradation at 10 uM measured after 24 hrs in presence of CRBN ligand pomalidomide by Western blot analysis; assay type: cell-based
Method in brief: (§3)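 RAW264.7 cells pre-treated 1h with pomalidomide or CI994 (competitor), then the PROTAC added for 24h combined treatment. Control cells received competitor alone for 25h. HDAC3 measured by western blot, quantified as fold of untreated control, mean ± SD of 2 independent experiments.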

[9] = target: T1, Protein cereblon/Histone deacetylase 3 (Mus musculus); test: Protac activity at CRBN/HDAC3 in mouse RAW264.7 cells assessed as induction of HDAC3 degradation at 10 uM measured after 24 hrs in presence of HDAC ligand CI994 by Western blot analysis; assay type: cell-based; method in brief: as §3
[10] = target: T1, Protein cereblon/Histone deacetylase 3 (Mus musculus); test: Protac activity at CRBN/HDAC3 in mouse RAW264.7 cells assessed as increase of H3K27 acetylation at 10 uM measured after 24 hrs by Western blot analysis; assay type: cell-based
Method in brief: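 RAW264.7 macrophages treated for 24h. H3K27 acetylation measured by western blot with acH3K27 antibody (1:1000), HRP detection. Bands quantified as fold of untreated control, mean ± SD of 2 independent experiments.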

[11] = target: T1, Protein cereblon/Histone deacetylase 3 (Mus musculus); test: Protac activity at CRBN/HDAC3 in mouse RAW264.7 cells assessed as induction of HDAC3 degradation at 10 uM measured after 24 hrs in presence of proteasome inhibitor bortezomib by Western blot analysis; assay type: cell-based
Method in brief: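 RAW264.7 macrophages treated 24h with bortezomib, the PROTAC, or both together. HDAC3 measured by western blot, quantified as fold of untreated control, mean ± SD of 2 independent experiments.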

[12] = target: T4, Protein cereblon/Histone deacetylase 3 (Mus musculus, UniProt O88895+Q8C7D2); test: Protac activity at CRBN/HDAC3 in mouse RAW264.7 cells assessed as induction of HDAC3 degradation measured after 24 hrs by Western blot analysis; assay type: cell-based; method in brief: as §2
T4 sequence (O88895 whole entry): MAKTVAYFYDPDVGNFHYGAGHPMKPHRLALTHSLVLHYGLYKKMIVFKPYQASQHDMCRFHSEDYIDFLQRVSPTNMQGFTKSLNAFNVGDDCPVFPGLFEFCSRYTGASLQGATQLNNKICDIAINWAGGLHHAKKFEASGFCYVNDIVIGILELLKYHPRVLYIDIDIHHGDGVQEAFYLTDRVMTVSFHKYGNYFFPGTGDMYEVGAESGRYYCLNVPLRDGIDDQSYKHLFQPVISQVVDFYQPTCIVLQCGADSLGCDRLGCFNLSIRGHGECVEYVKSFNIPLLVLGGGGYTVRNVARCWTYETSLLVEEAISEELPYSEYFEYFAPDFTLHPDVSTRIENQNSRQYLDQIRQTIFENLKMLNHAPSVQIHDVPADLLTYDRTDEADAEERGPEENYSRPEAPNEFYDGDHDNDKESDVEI
T4 sequence (Q8C7D2 whole entry): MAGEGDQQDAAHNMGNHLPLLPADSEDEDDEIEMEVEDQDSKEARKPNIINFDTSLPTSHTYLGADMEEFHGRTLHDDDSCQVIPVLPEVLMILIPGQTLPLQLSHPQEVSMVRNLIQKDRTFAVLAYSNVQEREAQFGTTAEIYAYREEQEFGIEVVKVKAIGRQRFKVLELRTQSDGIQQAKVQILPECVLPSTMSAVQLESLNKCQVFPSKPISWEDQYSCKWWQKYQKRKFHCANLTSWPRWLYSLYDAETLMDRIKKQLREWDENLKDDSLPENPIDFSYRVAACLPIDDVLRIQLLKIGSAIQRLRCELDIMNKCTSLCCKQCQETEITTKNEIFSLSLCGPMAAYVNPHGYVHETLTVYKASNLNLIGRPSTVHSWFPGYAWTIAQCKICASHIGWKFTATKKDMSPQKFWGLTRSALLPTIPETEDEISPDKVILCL

[13] = target: T1, Protein cereblon/Histone deacetylase 3 (Mus musculus); test: Protac activity at CRBN/HDAC3 in mouse RAW264.7 cells assessed as induction of HDAC3 degradation at 10 uM measured after 6 to 48 hrs by Western blot analysis; assay type: cell-based; conditions: time 6-48 hrs
Method in brief: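 RAW264.7 macrophages treated for the indicated times. HDAC3 level measured by western blot against β-actin. Bands quantified as fold of untreated control, mean ± SD of 2 independent experiments.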

[14] = target: T2, Protein cereblon/Histone deacetylase 1 (Mus musculus); test: Protac activity at CRBN/HDAC1 in mouse RAW264.7 cells assessed as induction of HDAC1 degradation at 30 to 100 uM measured after 24 hrs by Western blot analysis; assay type: cell-based; conditions: dose 30-100 µM
Method in brief: (§4)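 RAW264.7 macrophages exposed to 1–100 µM for HDAC1/2/3 level assessment. Protein read by western blot: lysis, BCA, Bis-Tris SDS-PAGE, PVDF, overnight 4 °C primary antibodies (HDAC1, 2, 3 at 1:2000; β-actin 1:10000), HRP secondaries, chemiluminescence.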

[15] = target: T1, Protein cereblon/Histone deacetylase 3 (Mus musculus); test: Protac activity at CRBN/HDAC3 in mouse RAW264.7 cells assessed as induction of HDAC3 degradation at 10 to 100 uM measured after 24 hrs by Western blot analysis; assay type: cell-based; conditions: dose 10-100 µM; method in brief: as §4
[16] = target: Protein cereblon/Histone deacetylase 3 (Homo sapiens) (UniProt O15379+Q96SW2); test: Protac activity at CRBN/HDAC3 in human A549 cells assessed as induction of HDAC3 degradation up to 50 uM by Western blot analysis; assay type: cell-based; conditions: dose microM <=50
Protein cereblon/Histone deacetylase 3 (Homo sapiens), sequence (O15379 whole entry, looked up): as the sequence (O15379 whole entry, the tested form may be a part) above
Protein cereblon/Histone deacetylase 3 (Homo sapiens), sequence (Q96SW2 whole entry, looked up): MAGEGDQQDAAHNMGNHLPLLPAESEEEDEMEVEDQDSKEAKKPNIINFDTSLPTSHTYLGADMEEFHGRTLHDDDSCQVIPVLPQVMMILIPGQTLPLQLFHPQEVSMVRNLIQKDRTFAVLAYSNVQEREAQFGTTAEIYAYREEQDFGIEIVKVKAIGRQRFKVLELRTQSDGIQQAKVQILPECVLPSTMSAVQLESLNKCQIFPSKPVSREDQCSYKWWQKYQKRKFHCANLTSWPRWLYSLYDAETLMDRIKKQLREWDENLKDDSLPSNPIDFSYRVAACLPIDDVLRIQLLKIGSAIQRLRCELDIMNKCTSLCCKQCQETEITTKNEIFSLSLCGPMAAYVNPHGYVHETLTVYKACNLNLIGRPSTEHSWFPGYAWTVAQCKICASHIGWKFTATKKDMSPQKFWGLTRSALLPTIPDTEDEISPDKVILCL

[17] = target: T3, Protein cereblon/Histone deacetylase 2 (Mus musculus); test: Protac activity at CRBN/HDAC2 in mouse RAW264.7 cells assessed as induction of HDAC2 degradation at 100 uM measured after 24 hrs by Western blot analysis; assay type: cell-based; method in brief: as §4

| SMILES | Activity [1] | viability at 24 h [2] | IC50 (Histone deacetylase 2) | IC50 (Histone deacetylase 1) | Activity [3] | IC50 [4] | Activity [5] | other results |
| --- | --- | --- | --- | --- | --- | --- | --- | --- |
| Nc1ccccc1NC(=O)c1ccc(NC(=O)CCCNc2cccc3c2C(=O)N(C2CCC(=O)NC2=O)C3=O)cc1 (stereo unspecified) | Active | > 80% | 1.2 µM | 0.36 µM | inactive | 0.87 µM | – | – |
| O=C1CCC(N2C(=O)c3ccccc3C2=O)C(=O)N1 (stereo unspecified) [THALIDOMIDE] | – | – | – | – | – | – | Toxic | – |
| Nc1cc(F)ccc1NC(=O)c1ccc(NC(=O)CCCCNC(=O)CNc2cccc3c2C(=O)N(C2CCC(=O)NC2=O)C3=O)cc1 (stereo unspecified) | – | – | 4.2 µM | 3.6 µM | – | 1.1 µM | Toxic | Activity (RAW264.7): inactive; Activity [6]: inactive; Activity [7]: inactive; Activity [8]: inactive; Activity [9]: inactive; Activity [10]: Active; Activity [11]: inactive; DC50 [12]: 0.32 µM; Activity [13]: Active |
| Nc1cccc2c1CN(C1CCC(=O)NC1=O)C2=O (stereo unspecified) [LENALIDOMIDE] | – | – | – | – | – | – | Toxic | – |
| Nc1ccccc1NC(=O)c1ccc(NC(=O)CCCCNC(=O)CNc2cccc3c2C(=O)N(C2CCC(=O)NC2=O)C3=O)cc1 (stereo unspecified) | Active | > 80% | 0.62 µM | 0.29 µM | inactive | 0.52 µM | – | Activity [14]: Active; Activity [15]: Active; Activity [16]: inactive; Activity [17]: Active |
